Measured values: ChEMBL document CHEMBL1138614, “Synthesis and antibacterial activities of novel oxazolidinones having spiro[2,4]heptane moieties” (2009)
Converted amounts (≈) assume the structure as drawn.

Columns and labels:
Format in all cases: functional
Staphylococcus aureus [1] = assay: Antibacterial activity against methicillin-resistant Staphylococcus aureus after 18 to 20 hrs by agar dilution method
Method in brief: (§1)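 Agar dilution MIC on test agar. Bacteria grown overnight in tryptosoy broth, diluted in the same broth to about 10⁶ cells/mL, then applied with an inoculating device onto agar holding serial twofold dilutions of compound. Plates incubated at 37 °C for 18–20 h. MIC taken as the lowest concentration visibly inhibiting growth, in µg/ml.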

Enterococcus faecium [2] = assay: Antibacterial activity against vancomycin-resistant Enterococcus faecium after 18 to 20 hrs by agar dilution method; method in brief: as §1
Enterococcus faecalis [3] = assay: Antibacterial activity against Enterococcus faecalis C474 after 18 to 20 hrs by agar dilution method
Method in brief: (§2)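 Agar dilution: bacteria grown overnight in tryptosoy broth and diluted in the same broth to about 10⁶ cells/mL. A multipoint inoculating device spotted them onto test agar carrying serial twofold dilutions of compound. Plates were held at 37 °C for 18–20 h. MIC (µg/ml) was read as the lowest concentration giving visible inhibition of growth.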

Staphylococcus = assay: Antibacterial activity against Coagulase negative Staphylococcus after 18 to 20 hrs by agar dilution method; method in brief: as §2
Enterococcus [4] = assay: Antibacterial activity against vancomycin-resistant Enterococcus 6 after 18 to 20 hrs by agar dilution method; method in brief: as §1
Staphylococcus aureus [5] = assay: Antibacterial activity against Staphylococcus aureus C463 after 18 to 20 hrs by agar dilution method; method in brief: as §1
Haemophilus influenzae = assay: Antibacterial activity against Haemophilus influenzae after 18 to 20 hrs by agar dilution method; method in brief: as §2
Streptococcus pyogenes = assay: Antibacterial activity against Streptococcus pyogenes ATCC 8736 after 18 to 20 hrs by agar dilution method; method in brief: as §2
Enterococcus [6] = assay: Antibacterial activity against vancomycin-resistant Enterococcus 4 after 18 to 20 hrs by agar dilution method; method in brief: as §1
Enterococcus [7] = assay: Antibacterial activity against vancomycin-resistant Enterococcus 1 after 18 to 20 hrs by agar dilution method; method in brief: as §1
Enterococcus faecium [8] = assay: Antibacterial activity against Enterococcus faecium C803 after 18 to 20 hrs by agar dilution method; method in brief: as §1
Enterococcus [9] = assay: Antibacterial activity against vancomycin-resistant Enterococcus 3 after 18 to 20 hrs by agar dilution method; method in brief: as §1
Streptococcus pneumoniae = assay: Antibacterial activity against Streptococcus pneumoniae C402 after 18 to 20 hrs by agar dilution method; method in brief: as §2
Streptococcus agalactiae = assay: Antibacterial activity against Streptococcus agalactiae ATCC 2901 after 18 to 20 hrs by agar dilution method; method in brief: as §2
Enterococcus faecalis [10] = assay: Antibacterial activity against vancomycin-resistant Enterococcus faecalis after 18 to 20 hrs by agar dilution method; method in brief: as §1
Enterococcus [11] = assay: Antibacterial activity against vancomycin-resistant Enterococcus 2 after 18 to 20 hrs by agar dilution method; method in brief: as §1
Enterococcus [12] = assay: Antibacterial activity against vancomycin-resistant Enterococcus 5 after 18 to 20 hrs by agar dilution method; method in brief: as §1

Compound	MIC (Staphylococcus aureus [1]) [µg/mL]	MIC (Enterococcus faecium [2]) [µg/mL]	MIC (Enterococcus faecalis [3]) [µg/mL]	MIC (Staphylococcus) [µg/mL]	MIC (Enterococcus [4]) [µg/mL]	MIC (Staphylococcus aureus [5]) [µg/mL]	MIC (Haemophilus influenzae) [µg/mL]	MIC (Streptococcus pyogenes) [µg/mL]	MIC (Enterococcus [6]) [µg/mL]	MIC (Enterococcus [7]) [µg/mL]	MIC (Enterococcus faecium [8]) [µg/mL]	MIC (Enterococcus [9]) [µg/mL]	MIC (Streptococcus pneumoniae) [µg/mL]	MIC (Streptococcus agalactiae) [µg/mL]	MIC (Enterococcus faecalis [10]) [µg/mL]	MIC (Enterococcus [11]) [µg/mL]	MIC (Enterococcus [12]) [µg/mL]
CC(=O)NC[C@H]1CN(c2ccc(N3CC(N)C4(CC4)C3)c(F)c2)C(=O)O1 (stereo not given in full)	6.25 (≈ 17.2 µM)	6.25 (≈ 17.2 µM)	6.25 (≈ 17.2 µM)	6.25 (≈ 17.2 µM)	12.5 (≈ 34.5 µM)	6.25 (≈ 17.2 µM)	6.25 (≈ 17.2 µM)	6.25 (≈ 17.2 µM)	6.25 (≈ 17.2 µM)	12.5 (≈ 34.5 µM)	6.25 (≈ 17.2 µM)	6.25 (≈ 17.2 µM)	6.25 (≈ 17.2 µM)	6.25 (≈ 17.2 µM)	12.5 (≈ 34.5 µM)	6.25 (≈ 17.2 µM)	6.25 (≈ 17.2 µM)
CC(=O)NC[C@H]1CN(c2ccc(N3CC(O)C4(CC4)C3)c(F)c2)C(=O)O1 (stereo not given in full)	6.25 (≈ 17.2 µM)	6.25 (≈ 17.2 µM)	12.5 (≈ 34.4 µM)	12.5 (≈ 34.4 µM)	3.12 (≈ 8.59 µM)	12.5 (≈ 34.4 µM)	6.25 (≈ 17.2 µM)	6.25 (≈ 17.2 µM)	6.25 (≈ 17.2 µM)	3.12 (≈ 8.59 µM)	6.25 (≈ 17.2 µM)	6.25 (≈ 17.2 µM)	3.12 (≈ 8.59 µM)	6.25 (≈ 17.2 µM)	6.25 (≈ 17.2 µM)	6.25 (≈ 17.2 µM)	6.25 (≈ 17.2 µM)
CC(=O)NC[C@H]1CN(c2ccc(N3C/C(=N\O)C4(CC4)C3)c(F)c2)C(=O)O1	12.5 (≈ 33.2 µM)	12.5 (≈ 33.2 µM)	25 (≈ 66.4 µM)	25 (≈ 66.4 µM)	12.5 (≈ 33.2 µM)	12.5 (≈ 33.2 µM)	12.5 (≈ 33.2 µM)	6.25 (≈ 16.6 µM)	6.25 (≈ 16.6 µM)	12.5 (≈ 33.2 µM)	12.5 (≈ 33.2 µM)	6.25 (≈ 16.6 µM)	12.5 (≈ 33.2 µM)	6.25 (≈ 16.6 µM)	12.5 (≈ 33.2 µM)	6.25 (≈ 16.6 µM)	6.25 (≈ 16.6 µM)
CCCO/N=C1\CN(c2ccc(N3C[C@H](CNC(C)=O)OC3=O)cc2F)CC12CC2	12.5 (≈ 29.9 µM)	12.5 (≈ 29.9 µM)	25 (≈ 59.7 µM)	12.5 (≈ 29.9 µM)	12.5 (≈ 29.9 µM)	25 (≈ 59.7 µM)	25 (≈ 59.7 µM)	12.5 (≈ 29.9 µM)	12.5 (≈ 29.9 µM)	12.5 (≈ 29.9 µM)	12.5 (≈ 29.9 µM)	12.5 (≈ 29.9 µM)	12.5 (≈ 29.9 µM)	12.5 (≈ 29.9 µM)	25 (≈ 59.7 µM)	12.5 (≈ 29.9 µM)	12.5 (≈ 29.9 µM)
CC(=O)NC[C@H]1CN(c2ccc(N3CC(F)C4(CC4)C3)c(F)c2)C(=O)O1 (stereo not given in full)	0.78 (≈ 2.13 µM)	1.56 (≈ 4.27 µM)	1.56 (≈ 4.27 µM)	3.12 (≈ 8.54 µM)	1.56 (≈ 4.27 µM)	3.12 (≈ 8.54 µM)	0.39 (≈ 1.07 µM)	1.56 (≈ 4.27 µM)	0.78 (≈ 2.13 µM)	1.56 (≈ 4.27 µM)	0.78 (≈ 2.13 µM)	3.12 (≈ 8.54 µM)	1.56 (≈ 4.27 µM)	0.78 (≈ 2.13 µM)	1.56 (≈ 4.27 µM)	1.56 (≈ 4.27 µM)	0.78 (≈ 2.13 µM)
CC(=O)NC[C@H]1CN(c2ccc(N3C/C(=N\N)C4(CC4)C3)c(F)c2)C(=O)O1	25 (≈ 66.6 µM)	25 (≈ 66.6 µM)	25 (≈ 66.6 µM)	12.5 (≈ 33.3 µM)	25 (≈ 66.6 µM)	25 (≈ 66.6 µM)	25 (≈ 66.6 µM)	12.5 (≈ 33.3 µM)	25 (≈ 66.6 µM)	12.5 (≈ 33.3 µM)	25 (≈ 66.6 µM)	12.5 (≈ 33.3 µM)	25 (≈ 66.6 µM)	25 (≈ 66.6 µM)	50 (≈ 133 µM)	25 (≈ 66.6 µM)	12.5 (≈ 33.3 µM)
CCO/N=C1\CN(c2ccc(N3C[C@H](CNC(C)=O)OC3=O)cc2F)CC12CC2	12.5 (≈ 30.9 µM)	12.5 (≈ 30.9 µM)	25 (≈ 61.8 µM)	12.5 (≈ 30.9 µM)	6.25 (≈ 15.5 µM)	12.5 (≈ 30.9 µM)	12.5 (≈ 30.9 µM)	12.5 (≈ 30.9 µM)	12.5 (≈ 30.9 µM)	12.5 (≈ 30.9 µM)	12.5 (≈ 30.9 µM)	6.25 (≈ 15.5 µM)	12.5 (≈ 30.9 µM)	12.5 (≈ 30.9 µM)	12.5 (≈ 30.9 µM)	6.25 (≈ 15.5 µM)	6.25 (≈ 15.5 µM)
CC(=O)NC[C@H]1CN(c2ccc(N3CC(=O)C4(CC4)C3)c(F)c2)C(=O)O1	3.12 (≈ 8.63 µM)	1.56 (≈ 4.32 µM)	6.25 (≈ 17.3 µM)	3.12 (≈ 8.63 µM)	1.56 (≈ 4.32 µM)	3.12 (≈ 8.63 µM)	1.56 (≈ 4.32 µM)	3.12 (≈ 8.63 µM)	3.12 (≈ 8.63 µM)	3.12 (≈ 8.63 µM)	1.56 (≈ 4.32 µM)	1.56 (≈ 4.32 µM)	0.78 (≈ 2.16 µM)	1.56 (≈ 4.32 µM)	1.56 (≈ 4.32 µM)	1.56 (≈ 4.32 µM)	3.12 (≈ 8.63 µM)
CO/N=C1\CN(c2ccc(N3C[C@H](CNC(C)=O)OC3=O)cc2F)CC12CC2	6.25 (≈ 16 µM)	6.25 (≈ 16 µM)	12.5 (≈ 32 µM)	12.5 (≈ 32 µM)	6.25 (≈ 16 µM)	6.25 (≈ 16 µM)	6.25 (≈ 16 µM)	6.25 (≈ 16 µM)	6.25 (≈ 16 µM)	6.25 (≈ 16 µM)	6.25 (≈ 16 µM)	6.25 (≈ 16 µM)	3.12 (≈ 7.99 µM)	6.25 (≈ 16 µM)	6.25 (≈ 16 µM)	3.12 (≈ 7.99 µM)	6.25 (≈ 16 µM)
CC(=O)NC[C@H]1CN(c2ccc(N3CCOCC3)c(F)c2)C(=O)O1 [LINEZOLID]	1.56 (≈ 4.62 µM)	1.56 (≈ 4.62 µM)	1.56 (≈ 4.62 µM)	3.12 (≈ 9.25 µM)	1.56 (≈ 4.62 µM)	3.12 (≈ 9.25 µM)	1.56 (≈ 4.62 µM)	1.56 (≈ 4.62 µM)	1.56 (≈ 4.62 µM)	1.56 (≈ 4.62 µM)	1.56 (≈ 4.62 µM)	1.56 (≈ 4.62 µM)	0.78 (≈ 2.31 µM)	1.56 (≈ 4.62 µM)	1.56 (≈ 4.62 µM)	1.56 (≈ 4.62 µM)	1.56 (≈ 4.62 µM)
